Assay results from ChEMBL document CHEMBL1687936, “Radiosynthesis and biological evaluation of L- and D-S-(3-[18F]fluoropropyl)homocysteine for tumor imaging using positron emission tomography” (J Med Chem, 2011).

What was measured:
[1] = test system: Pancreas; assay: Metabolic stability in pancreas of BALB/c nude mouse xenografted with human A375 cells assessed as radioactivity after 1 hrs by HPLC analysis; assay type: ADME, tissue-based, A-375; settings: in vivo
Method in brief: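 A375-tumored Balb/c nude mice received 18-20 MBq tracer iv. Plasma and urine were spiked with unlabeled FPHCys and KF and injected directly; tissues were sonicated in saline with carrier and centrifuged at 6000g. Radio-HPLC on C18 with methanol/phosphate buffer pH 6 gave intact fraction as authentic peak over total activity, at 0.25, 1 and 2 h.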

[2] = test system: HT-29; assay: Drug uptake in human HT-29 cells in presence of amino acid transport system L inhibitor BCH; assay type: ADME, cell-based
Method in brief: (§1)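 Cells were prepared as for the uptake assay and preincubated at 37 °C with inhibitor at 12.5 mmol/L in PBS; controls received PBS. 0.37 MBq [18F]tracer was added and incubated 30 min at 37 °C. Cells were washed cold, lysed and γ-counted. Uptake is given as % of the control group, n = 3.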

[3] = test system: A-375; assay: Drug uptake in human A375 cells in presence of amino acid transport system L inhibitor BCH; assay type: ADME, cell-based; method in brief: as §1

| SMILES | Stability [1] [%] | Drug uptake [2] | Drug uptake [3] |
| --- | --- | --- | --- |
| Cl.N[C@@H](CCSCCC[18F])C(=O)O | 30 | – | – |
| Cl.N[C@H](CCSCCC[18F])C(=O)O | – | Not Active | Not Active |
